Experimental data taken from PubChem BioAssay.
Activity calls are given as the source filed them.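 How the source made its calls, unless noted: active means fluorescence slope higher than the sample average by over 3 SD (cut at about -0.22 in these data, passing the limit was not always enough); inactive means the rest.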

Tests used:
[1] = inhibitors of TNFa-induced NFkB p65 translocation, primary screen, imaging, HUVEC, MLSMR starter and 10KST1 sets (AID 438;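 active means inhibition above 20% together with a positive visual image hit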;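 further: compound added about 3h40 before a 20 min TNFalpha stimulation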;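 on inhibition: signal is the nuclear over cytoplasmic p65 intensity ratio per well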); settings: HUVEC TNFa-induced p65 nuclear translocation; cell count: measured here: nuclei count (cytotoxicity indicator), at 2.08 µM; inhibition: at 2 µM, stronger effect = higher value, 0% TNFa-plus-vehicle, 100% no-TNFa wells
[2] = reduction of polyQ htt aggregates in cells – imaging, exon1htt(103Q)mCFP cells, high-content imaging, primary screen (AID 483;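 active means visual image review flags a hit and inhibition of aggregation exceeds 20%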;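 further: compound exposure lasted 3 days before fixation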;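 on nuclei count: percent of the per-plate median nuclei count of sample wells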); settings: exon1htt(103Q)mCFP cell line, aggregate imaging, at 2 µM; inhibition of aggregation: stronger effect = higher value; nuclei count: measured here: cell count, toxicity
[3] = endothelial E-selectin expression blockers – imaging, HUVEC, immunofluorescence, MLSMR starter and 10KST1 sets, primary screen (AID 487;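 active means visually confirmed hit in the image check and inhibition above 20%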;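 on inhibition: signal is fraction of cell area covered by stained E-selectin grains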;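 on nuclei count: 100% = median nuclei count of all wells on the same plate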); settings: HUVEC TNFalpha-induced E-selectin immunofluorescence imaging, at 2 µM; inhibition: stronger effect = higher value; nuclei count: measured here: cell number, toxicity
[4] = target: Voltage-gated potassium channel subunit beta-2 (Rattus norvegicus) (UniProt P62483); assay: inhibitors of rat Kvbeta2 reductase activity – biochemical, NADPH fluorescence, primary screen (AID 622); settings: recombinant KvBeta, 4-cyanobenzaldehyde reduction, at 10 µM, stronger effect = higher value;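 further: slope of raw intensity against log time taken from 70 to 1610 s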
[5] = target: Voltage-gated potassium channel subunit beta-2 (Rattus norvegicus) (UniProt P62483); assay: enhancers of rat Kvbeta2 NADPH turnover – biochemical, NADPH fluorescence, primary screen (AID 623;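 active means NADPH fluorescence slope more negative than the mean of all samples by about 3 SD, 99.7% confidence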;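 further: fluorescence intensity change per second fitted from 20 to 320 s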); settings: Recombinant KvBeta, NADPH fluorescence decrease slope, 10 min; at 10 µM; stronger effect = lower value
[6] = target: Muscarinic acetylcholine receptor M4 (Homo sapiens) (UniProt P08173); assay: M4-linked GIRK flux change, two-sided – cell-based, HEK293 M4/GIRK, thallium flux, BTC-AM, M4 allosteric agonist project, primary screen (AID 625;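 active means fluorescence slope after compound addition differing from the mean of all tested samples at 99.7% confidence, mostly higher but some lower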;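 further: thallium influx through GIRK channels coupled to M4 in HEK293 cells with BTC-AM dye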); settings: at 10 µM, actives lie on both sides
In short: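 Material: HEK293 cells with M4 receptor and GIRK channels; Times: cells overnight at 37 °C, BTC-AM loading 1 h, reads 2 min total; Technique: kinetic BTC-AM fluorescence sampled at 1 Hz, 10 s pre-addition baseline; Read-out basis: slope over 15–24 s of trace normalized to starting intensity; Controls: carbachol positive, DMSO negative.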

[7] = blockers of RIG-like receptor reporter activation – cell-based, Sendai virus stimulus, luciferase, 10K MLSCN set, TLR/RLR signaling modifier project, primary screen (AID 602276;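 active means inhibition at or above 50% at 10 µM; inactive means inhibition below 50%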;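 further: firefly luciferase from ISG56 promoter only with Renilla not read in this screen; 0% = Sendai virus plus DMSO and 100% = medium plus DMSO without virus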); settings: HEK293 RL24 IRF3 luciferase reporter, at 10 µM, stronger effect = higher value
[8] = TLR3 IRF3 reporter activation blockers – cell-based, poly I:C stimulus, luciferase, 10K MLSCN set, primary screen (AID 602277;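 active means inhibition of the reporter signal at or above 50%; inactive means inhibition below 50%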); settings: HEK293-TLR3 RL24 IRF3 luciferase reporter, at 10 µM, stronger effect = higher value

Voltage-gated potassium channel subunit beta-2 (Rattus norvegicus), sequence (P62483 whole entry, looked up): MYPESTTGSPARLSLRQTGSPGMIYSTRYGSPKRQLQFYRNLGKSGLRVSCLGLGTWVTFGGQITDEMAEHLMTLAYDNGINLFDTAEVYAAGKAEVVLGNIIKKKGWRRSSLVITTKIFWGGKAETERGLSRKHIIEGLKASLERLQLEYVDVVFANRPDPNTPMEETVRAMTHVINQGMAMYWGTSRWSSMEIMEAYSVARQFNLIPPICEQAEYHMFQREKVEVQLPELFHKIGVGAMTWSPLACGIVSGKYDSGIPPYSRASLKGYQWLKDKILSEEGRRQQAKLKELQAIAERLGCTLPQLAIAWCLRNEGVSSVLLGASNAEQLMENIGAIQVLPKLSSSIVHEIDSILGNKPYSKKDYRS
Muscarinic acetylcholine receptor M4 (Homo sapiens), sequence (P08173 whole entry, looked up): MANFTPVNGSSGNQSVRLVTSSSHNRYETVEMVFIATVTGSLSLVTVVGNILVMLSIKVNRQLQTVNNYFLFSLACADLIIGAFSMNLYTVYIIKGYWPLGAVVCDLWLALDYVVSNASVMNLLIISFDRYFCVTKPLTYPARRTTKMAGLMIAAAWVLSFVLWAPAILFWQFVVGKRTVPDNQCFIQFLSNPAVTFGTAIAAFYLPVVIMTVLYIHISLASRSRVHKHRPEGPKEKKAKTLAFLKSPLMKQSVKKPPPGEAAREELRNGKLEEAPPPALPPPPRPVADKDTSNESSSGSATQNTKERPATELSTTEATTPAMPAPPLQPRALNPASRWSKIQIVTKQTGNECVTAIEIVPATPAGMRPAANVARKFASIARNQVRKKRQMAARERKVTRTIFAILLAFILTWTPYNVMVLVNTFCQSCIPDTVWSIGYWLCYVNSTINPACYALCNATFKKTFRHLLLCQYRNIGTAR

Compound	cell count [1]	inhibition [1]	inhibition of aggregation [2]	nuclei count [2] [%]	inhibition [3]	nuclei count [3] [%]	fluorescence slope [4]	NADPH fluorescence slope [5]	fluorescence slope [6]	inhibition [7]	inhibition [8]
Cc1[nH]nc2c1C1(CCN(C(=O)c3ccccc3)CC1)C(C#N)=C(N)O2	316	-17% (inactive)	22.6% (inactive)	74.8	23.5% (inactive)	114	-0.598 (inactive)	-2.2e-06 (inactive)	0.00593 (inactive)	26.8% (inactive)	32.8% (inactive)
CC(n1cnnn1)C12CC3CC(CC(C3)C1)C2 (configuration not stated)	555	1.3% (inactive)	0.3% (inactive)	106	16.7% (inactive)	114	-0.495 (inactive)	0.000168 (inactive)	0.00589 (inactive)	16.5% (inactive)	32.3% (inactive)
CCCN(CCO)Cc1cccc(Br)c1	492	-1.1% (inactive)	7.9% (inactive)	93.6	-109% (inactive)	109	-0.437 (inactive)	2.5e-05 (inactive)	0.00547 (inactive)	14.5% (inactive)	19.3% (inactive)
CN=C1CC(C)(C)CC(=O)/C1=C(/O)CCC(=O)NC	367	10.4% (inactive)	10.3% (inactive)	104	50.5% (inactive)	90.9	-0.45 (inactive)	-1.9e-05 (inactive)	0.00526 (inactive)	13% (inactive)	15.4% (inactive)
CC(=O)c1cc2c(=O)c3cc(C)ccc3oc2nc1C	410	5.3% (inactive)	7.1% (inactive)	93.5	-96.2% (inactive)	187	-0.346 (inactive)	5.2e-06 (inactive)	0.00597 (inactive)	-28.2% (inactive)	-91.3% (inactive)
CCCC(=O)N1CCN(c2ccc(NC(=O)c3ccc(Br)o3)cc2)CC1	232	0.6% (inactive)	7.1% (inactive)	58.2	-64.1% (inactive)	116	-0.457 (inactive)	6.7e-06 (inactive)	0.00487 (inactive)	-9.3% (inactive)	-42.4% (inactive)
Cc1ccc(-n2nnnc2SCC(=O)N2CCN(C(=O)c3ccco3)CC2)c(C)c1	731	-4.4% (inactive)	27.6% (inactive)	91	-5.5% (inactive)	109	-0.568 (inactive)	-5.4e-05 (inactive)	0.00555 (inactive)	1.61% (inactive)	10.6% (inactive)
CCCOc1ccc([C@@H]2C3CN(C(=O)OCC)CC=C3C(C#N)=C(N)C2(C#N)C#N)cc1OC (some centres not stated)	743	-23.3% (inactive)	14.7% (inactive)	102	-44.9% (inactive)	112	-0.237 (inactive)	-2.5e-05 (inactive)	0.00528 (inactive)	11% (inactive)	-2.37% (inactive)
COc1ccc(NCc2nnc(SCC(=O)Nc3cc(C)cc(C)c3)o2)cc1	396	-1.1% (inactive)	8.7% (inactive)	101	36.7% (inactive)	79.5	-0.4 (inactive)	-0.000139 (inactive)	0.00688 (inactive)	11% (inactive)	22.6% (inactive)
CCCCN(c1ccccc1)S(=O)(=O)c1ccc2c(c1)CCN2C(=O)CCC(=O)O	648	1.3% (inactive)	7.8% (inactive)	112	-65.5% (inactive)	117	-0.526 (inactive)	5.3e-05 (inactive)	0.00543 (inactive)	22.6% (inactive)	99.4% (active)
Clc1ccc(Cn2ncc3c(NCc4cccnc4)ncnc32)cc1	321	-13.5% (inactive)	-3.5% (inactive)	113	41.6% (inactive)	82	-0.55 (inactive)	-0.000128 (inactive)	0.00407 (inactive)	13.3% (inactive)	-35.2% (inactive)
Cc1noc(C)c1CSc1nnc(-c2ccncc2)n1-c1cccc(Cl)c1C	344	-2.1% (inactive)	-9% (inactive)	107	51.9% (inactive)	74.2	-0.482 (inactive)	5.5e-05 (inactive)	0.00492 (inactive)	10.2% (inactive)	34.9% (inactive)
Cc1cc(NC(=O)C2CCCC2)nc2c1c(=O)oc1ccccc12	601	-3.4% (inactive)	12.4% (inactive)	98.2	-16.3% (inactive)	106	-0.578 (inactive)	-4.4e-05 (inactive)	0.00687 (inactive)	7.38% (inactive)	9.88% (inactive)
O=C(NCc1cccs1)C(Cc1ccccc1)NS(=O)(=O)c1cccs1 (configuration not stated)	469	-1.7% (inactive)	0% (inactive)	108	-26.1% (inactive)	111	-0.437 (inactive)	-0.000238 (active)	0.00454 (inactive)	14.7% (inactive)	15.2% (inactive)
CN(C)S(=O)(=O)c1ccc2c(c1)C(CC(=O)O)OC2=O (configuration not stated)	616	2.3% (inactive)	13.2% (inactive)	109	27.5% (inactive)	105	-0.511 (inactive)	0.000172 (inactive)	0.00625 (inactive)	17.3% (inactive)	26.3% (inactive)
O=C(CSC1=NCCS1)NCc1ccco1	294	0.2% (inactive)	16.5% (inactive)	87.2	-109% (inactive)	108	-0.268 (inactive)	1.6e-06 (inactive)	0.00551 (inactive)	-13.7% (inactive)	-22.5% (inactive)
CCOc1cc(C)c(C(C)C)cc1S(=O)(=O)N1CCN(C)CC1	775	-2.4% (inactive)	19% (inactive)	93.4	-3% (inactive)	112	-0.475 (inactive)	1.9e-05 (inactive)	0.00438 (inactive)	-9.48% (inactive)	-5.37% (inactive)
CCOC(=O)c1ccc(NC(=O)CSc2ncccn2)cc1	366	10.7% (inactive)	-25% (inactive)	101	-62.8% (inactive)	100	-0.532 (inactive)	-0.000128 (inactive)	0.0039 (inactive)	-20.7% (inactive)	-63.9% (inactive)
CCCn1c2ccccc2c2nnc(SCC(=O)Nc3ncccn3)nc21	696	-4.4% (inactive)	-41% (inactive)	53.5	-10.4% (inactive)	98.8	-0.551 (inactive)	-1.7e-05 (inactive)	0.00402 (inactive)	12.2% (inactive)	21.2% (inactive)
Cc1nc(SCC(=O)Nc2ccccc2C(F)(F)F)c2c(=O)n(C)c(=O)n(C)c2n1	414	-4.7% (inactive)	1.1% (inactive)	120	-111% (inactive)	121	-0.447 (inactive)	8.7e-05 (inactive)	0.0097 (inactive)	7.4% (inactive)	13.5% (inactive)
CCOC(=O)C1C(=O)OC(C)(C)C1C(C)C(=O)c1ccc(OC)cc1 (configuration not stated)	605	-6.4% (inactive)	-4.2% (inactive)	42.1	3.9% (inactive)	92.7	-0.47 (inactive)	3.2e-06 (inactive)	0.00448 (inactive)	21.2% (inactive)	23.4% (inactive)
CC1CCCCN1CCNC(=O)c1ccc2c(=O)n(CCc3ccccc3)c(=O)[nH]c2c1 (configuration not stated)	105	116% (active)	12.7% (inactive)	91.2	-3.9% (inactive)	119	-0.279 (inactive)	-3.6e-05 (inactive)	0.00585 (inactive)	2.66% (inactive)	-7.7% (inactive)
Cc1onc(-c2ccccc2)c1C(=O)N1CCCSC1=Nc1ccccc1	665	6.5% (inactive)	12.6% (inactive)	110	29.1% (inactive)	79.6	-0.567 (inactive)	-5.7e-05 (inactive)	0.00639 (inactive)	10.2% (inactive)	31.9% (inactive)
CCN(C(=O)Cc1c(C(=O)O)[nH]c2ccccc12)c1cc(OC)ccc1OC	439	-5.2% (inactive)	-10% (inactive)	120	-36% (inactive)	143	-0.286 (inactive)	-4e-05 (inactive)	0.00689 (inactive)	13.8% (inactive)	24.5% (inactive)
COc1ccc(-c2cc(C(=O)N3CCN(Cc4ccccc4)CC3)no2)cc1OC	463	-23% (inactive)	-5.8% (inactive)	106	-36% (inactive)	112	-0.318 (inactive)	-6.6e-05 (inactive)	0.00627 (inactive)	8.32% (inactive)	12.9% (inactive)
CS(=O)(=O)N1CCN(C(=O)c2ccc(-c3ccccc3)cc2)CC1	481	4% (inactive)	-11% (inactive)	108	-287% (inactive)	128	-0.541 (inactive)	-5.8e-05 (inactive)	0.00648 (inactive)	18.4% (inactive)	22.5% (inactive)
CC1CCN(CC(O)COC2CCC(C(C)(C)C)CC2)CC1 (configuration not stated)	719	-6.8% (inactive)	1.9% (inactive)	118	-11.7% (inactive)	111	-0.453 (inactive)	-0.000251 (inactive)	0.00347 (inactive)	6.5% (inactive)	-5.56% (inactive)
